# Data: ChEMBL document CHEMBL1153905, “Functionalized 3-benzylidene-indolin-2-ones: inducers of NAD(P)H-quinone oxidoreductase 1 (NQO1) with antiproliferative activity” (Bioorg Med Chem, 2009)
# Columns and labels:
# HCT-116 [1] = test: Cell cycle arrest in human HCT116 cells released from G2 block assessed as accumulation at S phase at 30 uM after 24 hrs by flow cytometry; type: functional
# HCT-116 [2] = test: Cell cycle arrest in human HCT116 cells released from G1 block assessed as accumulation at G1 phase at 30 uM after 24 hrs by flow cytometry; type: functional
# HCT-116 [3] = test: Cell cycle arrest in human HCT116 cells released from G2 block assessed as accumulation at G1 phase at 30 uM after 24 hrs by flow cytometry; type: functional
# HCT-116 [4] = test: Cell cycle arrest in human HCT116 cells released from G1 block assessed as accumulation at G2/M phase at 30 uM after 24 hrs by flow cytometry; type: functional
# [5] = Antiproliferative activity against human CCL186 cells after 72 hrs by MTT assay; type: cell-based; settings: CCL186, 72 h
# Summary of the method: (§1)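 Cells seeded at 10,000 (MCF7), 4000 (HCT116) or 5000 (CCL186) per well and grown 24 h; MCF7 and CCL186 in EMEM with pyruvate, glutamine, 10% FBS; HCT116 in McCoy's 5A with 10% FBS. Compounds from DMSO stocks (≤1% DMSO final), 72 h exposure; MTT 0.5 mg/ml for 3 h, formazan in DMSO read at 590 nm. IC50 from sigmoidal survival curve, three separate occasions.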
# HCT-116 [6] = test: Cell cycle arrest in human HCT116 cells released from G2 block assessed as accumulation at sub G1 phase at 30 uM after 24 hrs by flow cytometry; type: functional
# [7] = Selectivity ratio of IC50 for human CCL186 cells to IC50 for human HCT116 cells; type: ADME, cell-based, HCT-116; settings: CCL186 cells and HCT116 cells, read-out: Ratio IC50
# Summary of the method: (§2)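 MTT assay. MCF7 and CCL186 cells were grown in EMEM/10% FBS, HCT116 in McCoy's 5A/10% FBS. Seeding was 10,000 (MCF7), 4000 (HCT116) and 5000 (CCL186) cells per well, 24 h. Compound exposure was 72 h, DMSO ≤1% final. MTT 0.5 mg/ml for 3 h, formazan dissolved in DMSO, A590. IC50 came from sigmoidal survival curves, with 3 separate occasions per concentration. Ratio = IC50 CCL186 / IC50 of the cancer line.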
# HCT-116 [8] = test: Cell cycle arrest in human HCT116 cells released from G1 block assessed as accumulation at sub G1 phase at 30 uM after 24 hrs by flow cytometry; type: functional
# HCT-116 [9] = test: Antiproliferative activity against human HCT116 cells after 72 hrs by MTT assay; type: functional, cell-based; settings: HCT-116, 72 h; summary of the method: as §1
# MCF7 [10] = test: Antiproliferative activity against human MCF7 cells after 72 hrs by MTT assay; type: functional, cell-based; settings: MCF7, 72 h; summary of the method: as §1
# HCT-116 [11] = test: Cell cycle arrest in human HCT116 cells released from G1 block assessed as accumulation at S phase at 30 uM after 24 hrs by flow cytometry; type: functional
# [12] = Cytotoxicity against mouse Hepa-1c1c7 cells after 48 hrs by MTT assay; type: cell-based; settings: hepa-1c1c7, 48 h
# Summary of the method: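 Murine hepatoma cells in α-MEM with 10% heat- and charcoal-treated fetal calf serum, passages 6–17; MTT read-out as for the cancer lines but with 48 h compound exposure. Highest concentration tested 25 µM. IC50 from survival-versus-concentration curve; mean and SD, n = 3.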
# HCT-116 [13] = test: Cell cycle arrest in human HCT116 cells released from G2 block assessed as accumulation at G2/M phase at 30 uM after 24 hrs by flow cytometry; type: functional
# MCF7 [14] = test: Selectivity ratio of IC50 for human CCL186 cells to IC50 for human MCF7 cells; summary of the method: as §2
# CYP1A1 [15] = target: T1, CYP1A1 (Mus musculus, UniProt P00184); test: Induction of CYP1A1 activity in mouse Hepa-1c1c7 cells assessed as induction ratio at 15 uM by EROD assay relative to control; type: ADME, cell-based
# T1 sequence (P00184 whole entry): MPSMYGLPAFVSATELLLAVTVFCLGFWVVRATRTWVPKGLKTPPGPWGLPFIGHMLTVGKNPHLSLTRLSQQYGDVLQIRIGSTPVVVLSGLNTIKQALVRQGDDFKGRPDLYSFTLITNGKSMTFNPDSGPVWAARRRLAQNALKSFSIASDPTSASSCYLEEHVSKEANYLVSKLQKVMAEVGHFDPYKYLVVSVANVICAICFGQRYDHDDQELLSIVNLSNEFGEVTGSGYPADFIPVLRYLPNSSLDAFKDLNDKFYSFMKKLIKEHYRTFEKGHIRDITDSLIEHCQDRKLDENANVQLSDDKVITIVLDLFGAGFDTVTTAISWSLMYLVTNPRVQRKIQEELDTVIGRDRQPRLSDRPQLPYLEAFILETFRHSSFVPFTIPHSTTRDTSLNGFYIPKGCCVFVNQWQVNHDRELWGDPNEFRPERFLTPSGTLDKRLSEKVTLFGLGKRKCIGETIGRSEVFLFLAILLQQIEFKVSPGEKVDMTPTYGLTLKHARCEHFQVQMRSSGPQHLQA
# Summary of the method: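 Hepa1c1c7 cells were seeded at 10,000 per well and grown 24 h. They were then exposed 48 h to compound (final DMSO 0.5% v/v) at about 4 × the NQO1 CD. After a PBS wash, cells got 5 µM 7-ethoxyresorufin plus 2 mM salicylamide in medium, 37 °C, 40 min. Resorufin was read at ex 530/em 590 nm, corrected for compound fluorescence. Ratio = (F treated − blank)/(F DMSO control − blank); mean ± SD, n = 3.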
# [16] = target: NAD(P)H dehydrogenase [quinone] 1 (Mus musculus) (UniProt Q64669); test: Induction of NQO1 activity in mouse Hepa-1c1c7 cells assessed as induction ratio at 15 uM after 48 hrs by MTT assay relative to control; type: cell-based
# Summary of the method: (§3)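 Hepa1c1c7 cells, 10,000 per well, 24 h, were then treated 48 h (DMSO ≤0.5%). Digitonin/EDTA lysates were assayed for menadione-dependent MTT-formazan formation using a G6P/G6PDH NADPH-generating mix with FAD at pH 7.4. The reaction ran 5 min, was stopped with dicoumarol, and read at A590. Degree of induction = (A test − blank)/(A control − blank). Ratios were read off the induction–concentration plot at the EROD test concentration.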
# HCT-116 [17] = test: Cell cycle arrest in human HCT116 cells released from G1 block assessed as accumulation at G2/M phase at 2.5 uM after 24 hrs by flow cytometry; type: functional
# CYP1A1 [18] = target: T1, CYP1A1; test: Induction of CYP1A1 activity in mouse Hepa-1c1c7 cells assessed as induction ratio at 0.5 uM after 48 hrs by EROD assay relative to control; type: ADME, cell-based
# Summary of the method: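 About 10,000 Hepa1c1c7 cells/well cultured 24 h, then compound (0.5% DMSO final) for 48 h, at roughly 4 × the concentration doubling NQO1 activity. After PBS wash, cells given 5 µM 7-ethoxyresorufin plus 2 mM salicylamide, 37 °C, 40 min; resorufin fluorescence ex 530/em 590 nm, corrected for compound fluorescence. Ratio = (treated − blank)/(DMSO control − blank); mean ± SD, n = 3.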
# HCT-116 [19] = test: Cell cycle arrest in human HCT116 cells released from G1 block assessed as accumulation at sub G1 phase at 2.5 uM after 24 hrs by flow cytometry; type: functional
# HCT-116 [20] = test: Cell cycle arrest in human HCT116 cells released from G1 block assessed as accumulation at G1 phase at 2.5 uM after 24 hrs by flow cytometry; type: functional
# [21] = target: NAD(P)H dehydrogenase [quinone] 1 (Mus musculus) (UniProt Q64669); test: Induction of NQO1 activity in mouse Hepa-1c1c7 cells assessed as induction ratio at 0.5 uM after 48 hrs by MTT assay relative to control; type: cell-based; summary of the method: as §3
# HCT-116 [22] = test: Cell cycle arrest in human HCT116 cells released from G1 block assessed as accumulation at S phase at 2.5 uM after 24 hrs by flow cytometry; type: functional
# HCT-116 [23] = test: Cell cycle arrest in human HCT116 cells released from G2 block assessed as accumulation at G2/M phase at 2.5 uM after 24 hrs by flow cytometry; type: functional
# HCT-116 [24] = test: Cell cycle arrest in human HCT116 cells released from G2 block assessed as accumulation at S phase at 2.5 uM after 24 hrs by flow cytometry; type: functional
# HCT-116 [25] = test: Cell cycle arrest in human HCT116 cells released from G2 block assessed as accumulation at sub G1 phase at 2.5 uM after 24 hrs by flow cytometry; type: functional
# HCT-116 [26] = test: Cell cycle arrest in human HCT116 cells released from G2 block assessed as accumulation at G1 phase at 2.5 uM after 24 hrs by flow cytometry; type: functional
# NAD(P)H dehydrogenase [quinone] 1 (Mus musculus), sequence (Q64669 whole entry): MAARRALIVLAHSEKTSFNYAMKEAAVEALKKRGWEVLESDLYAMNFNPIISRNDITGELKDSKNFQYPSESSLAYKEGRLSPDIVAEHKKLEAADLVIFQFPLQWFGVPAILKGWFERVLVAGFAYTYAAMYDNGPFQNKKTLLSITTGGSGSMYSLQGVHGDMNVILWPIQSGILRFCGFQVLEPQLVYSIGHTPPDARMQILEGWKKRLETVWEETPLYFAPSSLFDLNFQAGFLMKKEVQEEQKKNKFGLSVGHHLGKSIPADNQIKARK
smiles,measurement,setting,value
O=C1Nc2ccccc2/C1=C\c1cccc2ccccc12,Activity,HCT-116 [1],14.61%
same,Activity,HCT-116 [2],32.69%
same,Activity,HCT-116 [3],51.32%
same,Activity,HCT-116 [4],38.42%
same,IC50,[5],25 µM
same,Activity,HCT-116 [6],5.68%
same,selectivity ratio,[7],1.3
same,Activity,HCT-116 [8],2.96%
same,IC50,HCT-116 [9],3.9 µM
same,IC50,MCF7 [10],19.6 µM
same,Activity,HCT-116 [11],26.91%
same,IC50,[12],18.6 µM
same,Activity,HCT-116 [13],28.26%
same,Ratio IC50,MCF7 [14],6.4
O=C1Nc2ccccc2/C1=C\c1ccc(F)cc1F,fold induction at 15 µM,CYP1A1 [15],1.89
same,Ratio,[16],5.06
same,IC50,[12],> 25 µM
COc1cccc(/C=C2/C(=O)Nc3cc(OC)ccc32)c1,Activity,HCT-116 [17],71.54%
same,"fold induction at 48 h, 0.5 µM",CYP1A1 [18],1.13
same,Activity,HCT-116 [19],4.22%
same,Activity,HCT-116 [20],10.56%
same,IC50,[5],1.8 µM
same,selectivity ratio,[7],1.4
same,Ratio,[21],3.08
same,IC50,HCT-116 [9],1.2 µM
same,Activity,HCT-116 [22],13.81%
same,IC50,MCF7 [10],1.3 µM
same,Activity,HCT-116 [23],43.57%
same,IC50,[12],9.8 µM
same,Activity,HCT-116 [24],15.36%
same,Activity,HCT-116 [25],30.54%
same,Activity,HCT-116 [26],26.01%
same,Ratio IC50,MCF7 [14],1.5
